From ChEMBL document CHEMBL1128578, “Synthesis and cytotoxicity of novel lignans” (J Med Chem, 1995)

Key:
GLC4 cell line [1] = assay: Cytotoxic effect against GLC4 (human small cell lung carcinoma cell line) using the microculture tetrazolium (MTT) assay based on 2 hr incubation; type: functional
How it was run: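 GLC4 SCLC cells (suspension, RPMI 1640 + 10% heat-inactivated FCS, 37 °C, 5% CO2), exponential phase, >90% viable; 3750 cells/well. Compounds diluted from 200× DMSO stocks (≤0.25% DMSO final), up to 100 μM; exposed 2 h, washed three times, then cultured 4 days. MTT 3 h 45 min, formazan in DMSO, A520; IC50 from % growth inhibition, triplicate separate experiments.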

GLC4 cell line [2] = assay: Cytotoxic effect against GLC4 (human small cell lung carcinoma cell line) using the microculture tetrazolium (MTT) assay based on continuous incubation; type: functional
How it was run: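 GLC4 cells in exponential growth (>90% viable by trypan blue) seeded at 3750/well in RPMI 1640 + 10% FCS; compounds from 200× DMSO stocks, final DMSO ≤0.25%, top concentration 100 μM, present continuously for 4 days at 37 °C, 5% CO2. MTT added for 3 h 45 min, formazan dissolved in DMSO, absorbance 520 nm; IC50 = 50% growth inhibition; n=3 separate experiments.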

| Compound | IC50 (GLC4 cell line [1]; Homo sapiens, GLC4, 2 h) [µM] | IC50 (GLC4 cell line [2]; Homo sapiens, GLC4) [µM] | IC50 (GLC4 cell line [1]; glc4) [µM] | IC50 (GLC4 cell line [2]; glc4) [µM] |
| --- | --- | --- | --- | --- |
| COc1cc([C@@H]2c3cc4c(cc3[C@H](O)[C@H]3COC(=O)[C@H]23)OCO4)cc(OC)c1O | 3.1 | 0.03 |  |  |
| COc1cc([C@@H]2c3cc4c(c(OC)c3[C@H](O)[C@H]3COC(=O)[C@H]23)OCO4)cc(OC)c1OC | 0.25 | 0.06 |  |  |
| CISPLATIN |  |  | 4.6 | 1.1 |
| COc1cc([C@@H]2c3cc4c(cc3C[C@H]3COC(=O)[C@@H]32)OCO4)cc(OC)c1OC [DESOXYPODOPHYLLOTOXIN] | 0.12 | 0.008 |  |  |
| COc1cc([C@@H](O)[C@H]2C(=O)O[C@@H](OC3CC(C)CCC3C(C)C)[C@@H]2C2(c3ccc4c(c3OC)OCO4)SCCCS2)cc(OC)c1OC (stereo partly drawn) | 75 | 8.8 |  |  |
| CO[C@@H]1OC(=O)[C@H](Cc2ccc3c(c2)OCO3)[C@H]1C(Sc1ccccc1)(Sc1ccccc1)c1ccc2c(c1)OCO2 |  | > 100 |  |  |
| COc1cc([C@@H](O)[C@H]2C(=O)O[C@@H](OC3CC(C)CCC3C(C)C)[C@@H]2C2(c3ccc(O)c(O)c3OC)SCCCS2)cc(OC)c1OCc1ccccc1 (stereo partly drawn) | > 100 | 10 |  |  |
| COc1ccc(C[C@H]2[C@H](OC3CC(C)CCC3C(C)C)OC(=O)[C@@H]2Cc2ccc(OC)c(OC)c2)cc1OC (stereo partly drawn) |  | 35 |  |  |
| CC1CCC(C(C)C)C(O[C@@H]2OC(=O)[C@H](Cc3ccc4c(c3)OCO4)[C@H]2C(Sc2ccccc2)(Sc2ccccc2)c2ccc3c(c2)OCO3)C1 (stereo partly drawn) |  | 40 |  |  |
| COc1cc(C[C@H]2C(=O)O[C@@H](OC3CC(C)CCC3C(C)C)[C@@H]2C(Sc2ccccc2)(Sc2ccccc2)c2ccc3c(c2)OCO3)ccc1OCc1ccccc1 (stereo partly drawn) |  | > 100 |  |  |
| COc1cc([C@@H]2c3cc4c(cc3[C@@H](O[C@@H]3O[C@@H]5CO[C@@H](C)O[C@H]5[C@H](O)[C@H]3O)[C@H]3COC(=O)[C@H]23)OCO4)cc(OC)c1O [ETOPOSIDE] | 4 | 0.82 |  |  |
| COc1cc([C@@H]2c3cc4c(cc3[C@@H](O[C@@H]3O[C@@H]5CO[C@@H](c6cccs6)O[C@H]5[C@H](O)[C@H]3O)[C@H]3COC(=O)[C@H]23)OCO4)cc(OC)c1O [TENIPOSIDE] | 2.8 | 0.48 |  |  |
| COc1cc([C@@H](O)[C@H]2C(=O)O[C@@H](OC3CC(C)CCC3C(C)C)[C@@H]2C(=O)c2ccc3c(c2OC)OCO3)cc(OC)c1OC (stereo partly drawn) | 7.2 | 1.7 |  |  |
| O=C1C[C@@H](C2(c3ccc4c(c3)OCO4)SCCCS2)CO1 |  | 36 |  |  |
| COc1c(C2([C@@H]3CC(=O)O[C@H]3OC3CC(C)CCC3C(C)C)SCCCS2)ccc2c1OCO2 (stereo partly drawn) |  | 29 |  |  |
| COc1cc([C@@H]2c3cc4c(cc3[C@H](O)[C@H]3COC(=O)[C@H]23)OCO4)cc(OC)c1OC [PODOFILOX] | 0.15 | 0.06 |  |  |
| COc1cc(C[C@H]2C(=O)OC[C@@H]2Cc2ccc3c(c2)OCO3)ccc1O | > 100 | 6.5 |  |  |
| COc1cc([C@@H](O)[C@H]2C(=O)O[C@@H](OC3CC(C)CCC3C(C)C)[C@@H]2C2(c3ccc4c(c3OC)OCO4)SCCCS2)cc(OC)c1OCc1ccccc1 (stereo partly drawn) |  | 48 |  |  |
| COc1cc([C@@H]2c3cc4c(cc3[C@H](O[C@@H]3O[C@H](CO)[C@@H](O)[C@H](O)[C@H]3O)[C@H]3COC(=O)[C@H]23)OCO4)cc(OC)c1OC | 58 | 10 |  |  |
| CC1CCC(C(C)C)C(O[C@@H]2OC(=O)[C@H](Cc3ccc4c(c3)OCO4)[C@H]2Cc2ccc3c(c2)OCO3)C1 (stereo partly drawn) |  | 44 |  |  |
| COc1c(C2([C@H]3COC(=O)C3)SCCCS2)ccc2c1OCO2 |  | 54 |  |  |
